Activity calls are given as the source filed them. The calls are words filed in the database; no cut-off is given here.
Legend:
NRK-49F [1] = experiment: Inhibition of TGF-beta-induced collagen accumulation in rat NRK-49F cells at 10 uM incubated for 2 days by PSR staining based microscopic analysis relative to control; format: functional; details: 48 h, time 2 day
Method in brief: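 NRK-49F cells were grown 3 days in DMEM with 5% FBS, then 2 days in DMEM with 1% ITS. Next came 2 days with TGF-β 5 ng/ml plus or minus compound 10 µM. Cells were fixed in 4% paraformaldehyde and stained 4 h with 0.1% Picrosirius Red, then rinsed with acetic acid. Dye was eluted with 0.1 M NaOH and OD read at 540 nm. Inhibition = […] ×100%, in triplicate.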

[2] = Cytotoxicity against rat NRK-49F cells assessed as cell survival rate at 10 uM incubated for 72 hrs by MTT assay; format: cell-based; details: read-out: Activity
Method in brief: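 NRK-49F cells were seeded at 0.5×10^5 cells/ml, cultured overnight, then exposed to compound 10 µM for 72 h. MTT was added and incubated 4 h, formazan dissolved in DMSO and absorbance read. Survival = (treated − zero)/(blank − zero) A ×100%, done in triplicate.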

NRK-49F [3] = experiment: Inhibition of TGF-beta-induced collagen accumulation in rat NRK-49F cells incubated for 2 days by PSR staining based microscopic analysis; format: functional, cell-based; details: 48 h
L929 = experiment: Antimigratory activity in mouse L929 cells assessed as inhibition of TGF-beta-induced cell migration at 10 uM incubated for 24 hrs by wound healing assay; format: functional, cell-based
Method in brief: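 Mouse L929 fibroblasts (MEM, 10% FBS, 37 °C, 5% CO₂) were grown to confluence and scratched with a pipette tip to a 100 µm wound. They were then kept in serum-free medium with or without TGF-β 5 ng/ml and compound 10 µM for 24 h. Wounds were imaged by light microscopy at 0, 12 and 24 h.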

NRK-49F [4] = experiment: Inhibition of TGF-beta-induced collagen-1 protein expression in rat NRK-49F cells at 20 to 40 uM incubated for 24 hrs by Western blotting analysis; format: functional, cell-based; details: dose 20-40 µM
NRK-49F [5] = experiment: Inhibition of TGF-beta-induced alpha-SMA protein expression in rat NRK-49F cells at 20 to 40 uM incubated for 24 hrs by Western blotting analysis; format: functional, cell-based; details: dose 20-40 µM
[6] = biological target: Mothers against decapentaplegic homolog 2 (Rattus norvegicus) (UniProt O70436); experiment: Inhibition of TGF-beta induced SMAD2 phosphorylation in rat NRK-49F cells at 20 to 40 uM pretreated with compound for 1 to 2 hrs followed by TGF-beta stimulation for 1 hr by Western blot analysis; format: cell-based; details: dose 20-40 µM, time 2-3 hrs
Method in brief: (§1)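 NRK-49F cells were pretreated with or without compound (20 and 40 µM) for 1 or 2 h, then stimulated with TGF-β 5 ng/mL for 1 h. Lysates were made in RIPA with PMSF and protease inhibitors, and 30–40 µg protein was run on 10–12% SDS-PAGE and moved to PVDF. Blots were probed for phospho- and total Smad2, Smad3, p38 and ERK1/2, with GAPDH as loading control and ECL detection.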

[7] = biological target: Mothers against decapentaplegic homolog 3 (Rattus norvegicus) (UniProt P84025); experiment: Inhibition of TGF-beta induced SMAD3 phosphorylation in rat NRK-49F cells at 20 to 40 uM pretreated with compound for 1 to 2 hrs followed by TGF-beta stimulation for 1 hr by Western blot analysis; format: cell-based; details: dose 20-40 µM, time 2-3 hrs; method in brief: as §1
[8] = biological target: Mitogen-activated protein kinase 1 and 3 (ERK2 and ERK1) (Rattus norvegicus) (UniProt P63086+P21708); experiment: Inhibition of TGF-beta induced ERK1/2 phosphorylation in rat NRK-49F cells at 20 to 40 uM pretreated with compound for 1 to 2 hrs followed by TGF-beta stimulation for 1 hr by Western blot analysis; format: cell-based; details: dose 20-40 µM, time 2-3 hrs; method in brief: as §1
NRK-49F [9] = experiment: Inhibition of TGF-beta induced p38 phosphorylation in rat NRK-49F cells at 20 to 40 uM pretreated with compound for 1 to 2 hrs followed by TGF-beta stimulation for 1 hr by Western blot analysis; format: cell-based; details: dose 20-40 µM, time 2-3 hrs; method in brief: as §1
[10] = Tmax in Sprague-Dawley rat at 5 mg/kg, iv; format: ADME, organism-based; details: in vivo
Method in brief: (§2)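 Rats were given a single 5 mg/kg dose intravenously or orally, and plasma concentration–time curves were followed. t1/2, tmax, AUC0-t and oral bioavailability (n = 5) were derived from these curves.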

[11] = Tmax in Sprague-Dawley rat at 5 mg/kg, po; format: ADME, organism-based; details: in vivo; method in brief: as §2
[12] = Half life in Sprague-Dawley rat at 5 mg/kg, iv; format: ADME, organism-based; details: in vivo; method in brief: as §2
[13] = Half life in Sprague-Dawley rat at 5 mg/kg, po; format: ADME, organism-based; details: in vivo; method in brief: as §2
[14] = AUC (0 to t) in Sprague-Dawley rat at 5 mg/kg, iv; format: ADME, organism-based; design: dose 5 mg/kg; details: in vivo
Method in brief: (§3)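 Rats received a single 5 mg/kg dose, either intravenously or orally. AUC0-t was derived from plasma concentration–time curves after that one dose. n = 5 per the reported oral data.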

[15] = AUC (0 to t) in Sprague-Dawley rat at 5 mg/kg, po; format: ADME, organism-based; design: dose 5 mg/kg; details: in vivo; method in brief: as §3
[16] = Oral bioavailability in Sprague-Dawley rat at 5 mg/kg; format: ADME, organism-based; details: in vivo; method in brief: as §2
Mus musculus [17] = experiment: Anti-fibrotic activity in C57BL/6 mouse model of bleomycin-induced lung fibrosis assessed as reduction in collagen deposition by measuring hydroxyproline content in lung at 50 to 100 mg/kg, po administered for 30 days starting from day 1 post bleomycin treatment; format: functional, organism-based; details: dose 50-100 mg/kg, time 30.0 day
Method in brief: (§4)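 In the bleomycin mouse model (male C57BL/6, 8 weeks, 3 U/kg intratracheal in saline, n=10 per group), daily oral dosing ran days 1–30 or days 8–21. Right lungs were dried, acid hydrolysed, filtered and brought to pH 6.5–8.0. Hydroxyproline was read by chloramine-T spectrophotometry with a kit.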

Mus musculus [18] = experiment: Anti-fibrotic activity in C57BL/6 mouse model of bleomycin-induced lung fibrosis assessed as reduction in collagen deposition by measuring hydroxyproline content in lung at 100 mg/kg, po administered for […] starting from day 8 post bleomycin treatment; format: functional, organism-based; details: time 14.0 day; method in brief: as §4
Mus musculus [19] = experiment: Anti-fibrotic activity in C57BL/6 mouse model of bleomycin-induced lung fibrosis assessed as survival rate at 50 to 100 mg/kg, po administered for 30 days starting from day 1 post bleomycin treatment; format: functional, organism-based; details: dose 50-100 mg/kg, time 30.0 day
Method in brief: (§5)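 Survival was followed in male C57BL/6 mice (8 weeks, n=10 per group) after one intratracheal bleomycin dose of 3 U/kg in 0.075 mL saline. Oral dosing was daily, days 1–30 (prevention) or days 8–21 (treatment), with survival curves plotted.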

Mus musculus [20] = experiment: Anti-fibrotic activity in C57BL/6 mouse model of bleomycin-induced lung fibrosis assessed as survival rate at 50 mg/kg, po administered for […] starting from day 8 post bleomycin treatment; format: functional, organism-based; details: time 14.0 day; method in brief: as §5
Mus musculus [21] = experiment: Anti-fibrotic activity in C57BL/6 mouse model of bleomycin-induced lung fibrosis assessed as protection of alveolar tissue structure at 50 to 100 mg/kg, po administered for 30 days starting from day 1 post bleomycin treatment by hematoxylin and eosin staining based microscopic analysis; format: functional, organism-based; details: dose 50-100 mg/kg, time 30.0 day
Method in brief: (§6)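 Male C57BL/6 mice, 8 weeks old, n=10 per group; lung fibrosis from one intratracheal instillation of bleomycin 3 U/kg in 0.075 mL saline, saline-only controls. Daily oral dosing days 1–30 (prevention) or days 8–21 (treatment). Left lungs fixed in 10% formalin 24 h, paraffin-embedded, 5 µm sections stained with H&E (also Masson's trichrome) and examined by microscopy.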

Mus musculus [22] = experiment: Anti-fibrotic activity in C57BL/6 mouse model of bleomycin-induced lung fibrosis assessed as protection of alveolar tissue structure at 100 mg/kg, po administered for […] starting from day 8 post bleomycin treatment by hematoxylin and eosin staining based microscopic analysis; format: functional, organism-based; details: time 14.0 day; method in brief: as §6
Mus musculus [23] = experiment: Anti-fibrotic activity in C57BL/6 mouse model of bleomycin-induced lung fibrosis assessed as reduction in inflammatory cell infiltration at 50 to 100 mg/kg, po administered for 30 days starting from day 1 post bleomycin treatment by hematoxylin and eosin staining based microscopic analysis; format: functional, organism-based; details: dose 50-100 mg/kg, time 30.0 day; method in brief: as §6
Mus musculus [24] = experiment: Anti-fibrotic activity in C57BL/6 mouse model of bleomycin-induced lung fibrosis assessed as suppression of smad3 phosphorylation level in lung at 50 to 100 mg/kg, po administered for 30 days starting from day 1 post bleomycin treatment by immunohistochemistry staining based microscopic analysis; format: functional, organism-based; details: dose 50-100 mg/kg, time 30.0 day
Method in brief: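 Male C57BL/6 mice, 8 weeks, got intratracheal bleomycin 3 U/kg in 0.075 mL saline, then daily oral dosing days 1–30. Left lungs were formalin-fixed (10%, 24 h) and paraffin-embedded; 5 µm sections were incubated with antibody at 4 °C overnight for immunohistochemistry of phospho-Smad3 and imaged by microscopy.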

[25] = Effect on total Smad2 expression in TGFbeta-stimulated rat NRK-49F at 20 to 40 uM preincubated for 1 to 2 hrs followed by TGF-beta stimulation and measured after 1 hr by Western blot analysis; details: dose lower 20 µM, time lower 2 hrs, dose upper 40 µM, time upper 3 hrs; method in brief: as §1
[26] = Effect on total Smad3 expression in TGFbeta-stimulated rat NRK-49F at 20 to 40 uM preincubated for 1 to 2 hrs followed by TGF-beta stimulation and measured after 1 hr by Western blot analysis; details: dose lower 20 µM, time lower 2 hrs, dose upper 40 µM, time upper 3 hrs; method in brief: as §1
[27] = Effect on total […] expression in TGFbeta-stimulated rat NRK-49F at 20 to 40 uM preincubated for 1 to 2 hrs followed by TGF-beta stimulation and measured after 1 hr by Western blot analysis; details: dose lower 20 µM, time lower 2 hrs, dose upper 40 µM, time upper 3 hrs; method in brief: as §1
[28] = Effect on total p38 expression in TGFbeta-stimulated rat NRK-49F at 20 to 40 uM preincubated for 1 to 2 hrs followed by TGF-beta stimulation and measured after 1 hr by Western blot analysis; format: tissue-based; details: dose lower 20 µM, time lower 2 hrs, dose upper 40 µM, time upper 3 hrs; method in brief: as §1

Sequence of Mitogen-activated protein kinase 1 and 3 (ERK2 and ERK1) (Rattus norvegicus) (P21708 whole entry, looked up): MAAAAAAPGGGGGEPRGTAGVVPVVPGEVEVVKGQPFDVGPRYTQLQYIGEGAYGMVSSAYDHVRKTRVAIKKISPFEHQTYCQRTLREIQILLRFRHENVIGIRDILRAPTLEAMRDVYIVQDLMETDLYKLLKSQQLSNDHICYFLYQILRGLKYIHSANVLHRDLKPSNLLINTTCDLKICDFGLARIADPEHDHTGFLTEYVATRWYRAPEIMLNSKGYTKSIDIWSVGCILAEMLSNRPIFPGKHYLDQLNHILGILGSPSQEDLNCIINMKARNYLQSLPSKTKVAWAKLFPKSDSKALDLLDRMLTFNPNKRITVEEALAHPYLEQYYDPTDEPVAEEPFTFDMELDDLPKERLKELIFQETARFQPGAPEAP
Sequence of Mitogen-activated protein kinase 1 and 3 (ERK2 and ERK1) (Rattus norvegicus) (P63086 whole entry, looked up): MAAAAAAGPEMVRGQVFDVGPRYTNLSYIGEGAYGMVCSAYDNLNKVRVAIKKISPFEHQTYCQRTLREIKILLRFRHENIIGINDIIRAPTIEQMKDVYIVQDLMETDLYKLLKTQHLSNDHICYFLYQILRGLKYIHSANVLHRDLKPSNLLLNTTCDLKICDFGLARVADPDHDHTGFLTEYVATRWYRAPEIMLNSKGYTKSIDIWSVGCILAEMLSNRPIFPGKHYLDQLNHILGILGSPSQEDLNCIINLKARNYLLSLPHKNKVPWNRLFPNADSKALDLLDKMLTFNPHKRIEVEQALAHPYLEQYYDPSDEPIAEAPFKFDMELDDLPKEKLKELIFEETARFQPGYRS
Sequence of Mothers against decapentaplegic homolog 2 (Rattus norvegicus) (O70436 whole entry): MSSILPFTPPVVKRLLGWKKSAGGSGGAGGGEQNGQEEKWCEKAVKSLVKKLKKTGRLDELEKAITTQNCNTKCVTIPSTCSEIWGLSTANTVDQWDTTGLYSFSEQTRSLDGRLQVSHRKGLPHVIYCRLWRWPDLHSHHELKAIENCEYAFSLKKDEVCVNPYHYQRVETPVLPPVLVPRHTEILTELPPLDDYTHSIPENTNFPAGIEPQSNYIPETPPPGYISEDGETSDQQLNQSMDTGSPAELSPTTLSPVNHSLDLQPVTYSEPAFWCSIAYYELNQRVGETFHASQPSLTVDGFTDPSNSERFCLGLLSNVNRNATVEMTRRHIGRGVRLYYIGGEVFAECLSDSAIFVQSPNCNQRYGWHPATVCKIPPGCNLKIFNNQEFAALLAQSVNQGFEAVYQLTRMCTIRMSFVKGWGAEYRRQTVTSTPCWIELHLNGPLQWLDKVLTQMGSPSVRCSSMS
Sequence of Mothers against decapentaplegic homolog 3 (Rattus norvegicus) (P84025 whole entry, looked up): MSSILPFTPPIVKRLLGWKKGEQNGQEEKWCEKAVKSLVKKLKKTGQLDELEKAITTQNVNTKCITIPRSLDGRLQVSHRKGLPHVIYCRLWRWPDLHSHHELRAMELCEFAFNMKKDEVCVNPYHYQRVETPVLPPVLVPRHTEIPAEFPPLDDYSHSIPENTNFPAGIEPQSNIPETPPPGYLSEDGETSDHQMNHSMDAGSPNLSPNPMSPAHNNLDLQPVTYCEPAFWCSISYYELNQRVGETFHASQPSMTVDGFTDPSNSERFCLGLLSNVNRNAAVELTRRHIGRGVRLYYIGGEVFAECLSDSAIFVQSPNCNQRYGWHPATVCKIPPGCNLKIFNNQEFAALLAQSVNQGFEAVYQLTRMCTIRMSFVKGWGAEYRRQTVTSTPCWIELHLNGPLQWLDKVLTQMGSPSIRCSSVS

Structure (SMILES): CC(C)(C)N1CCN(CC(=O)Nc2ccc(Oc3cc(=O)[nH]c4ccccc34)c(F)c2)CC1
- inhibition at 10 µM (NRK-49F [1]): 78%
- viability at 72 h, 10 µM [2]: 93.1%
- IC50 (NRK-49F [3]): 4.47 µM
- inhibition (L929): Active

Structure (SMILES): O=C(CN1CCN(C(=O)C2CC2)CC1)Nc1ccc(Oc2cc(=O)[nH]c3ccccc23)c(F)c1
- inhibition at 10 µM (NRK-49F [1]): 87.5%
- viability at 72 h, 10 µM [2]: 97.5%
- inhibition (L929): Active
- inhibition (NRK-49F [4]): Active
- inhibition (NRK-49F [5]): Active
- inhibition [6]: Dose-dependent effect
- inhibition [7]: Dose-dependent effect
- inhibition [8]: Active
- inhibition (NRK-49F [9]): Active
- Tmax [10]: 4.8 min
- Tmax [11]: 4.33 h
- half-life [12]: 4.39 h
- half-life [13]: 3.5 h
- AUC(0-t) [14]: 13100 ng·h/mL
- AUC(0-t) [15]: 5460 ng·h/mL
- bioavailability [16]: 41.5%
- Activity (Mus musculus [17]): Active
- Activity (Mus musculus [18]): Active
- Activity (Mus musculus [19]): Active
- Activity (Mus musculus [20]): Active
- Activity (Mus musculus [21]): Active
- Activity (Mus musculus [22]): Active
- Activity (Mus musculus [23]): Active
- Activity (Mus musculus [24]): Active
- Activity [25]: Non-Toxic
- Activity [26]: Non-Toxic
- Activity [27]: Non-Toxic
- Activity [28]: Non-Toxic

Structure (SMILES): O=C(CN1CCCC1)Nc1ccc(Sc2cc(=O)[nH]c3ccccc23)cc1
- inhibition at 10 µM (NRK-49F [1]): 80.9%
- viability at 72 h, 10 µM [2]: 87%
- IC50 (NRK-49F [3]): 5.33 µM
- inhibition (L929): Active
